Measured values taken from ChEMBL document CHEMBL3596181, “Optimization of the anti-cancer activity of phosphatidylinositol-3 kinase pathway inhibitor PITENIN-1: switching a thiourea with 1,2,3-triazole” (Medchemcomm, 2014).
Activity calls are given as the source filed them. The calls are words filed in the database; no cut-off is given here.

Key:
A2780 [1] = assay: Cytotoxicity against human A2780 cells by […]; assay type: functional, cell-based
Summary of the method: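 Cells were exposed to inhibitors together with 1 μg/mL TRAIL for 24 hr. Viability was read by CellTiter-Glo assay.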

A2780 [2] = assay: Cytotoxicity against human A2780 cells by ESI; assay type: functional, cell-based
[3] = Half life in mouse at 1 mg/kg, iv; assay type: ADME, organism-based; conditions: in vivo
[4] = Clearance in mouse at 1 mg/kg, iv; assay type: ADME, organism-based; conditions: in vivo
[5] = Inhibition of Akt in human A2780 cells assessed as inhibition of TORC1/p70S6K/S6 pathway at 0.3 to 50 uM after 7 hrs by Western blotting analysis; assay type: cell-based
Summary of the method: (§1)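 U87MG or A2780 cells were exposed to inhibitors for 7 hr. Lysates were Western blotted with phospho-S6 and total S6 antibodies.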

[6] = Clearance in mouse liver microsomes; assay type: ADME; conditions: read-out: CLH
Summary of the method: (§2)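 Stability in mouse liver microsomes in vitro. Half-life (min) and intrinsic clearance (μL·min⁻¹·mg⁻¹) were determined.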

[7] = Inhibition of Akt in human U87MG cells assessed as inhibition of TORC1/p70S6K/S6 pathway at 0.3 to 50 uM after 7 hrs by Western blotting analysis; assay type: cell-based; conditions: U-87MG ATCC; summary of the method: as §1
A2780 [8] = assay: Cytotoxicity against human A2780 cells at 6.25 to 50 uM after 24 hrs by CellTitre-Glo assay; assay type: functional, cell-based
Summary of the method: (§3)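 Cells were treated with inhibitors alone for 24 hr. Viability was read by CellTiter-Glo luminescence.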

U-87 MG = assay: Cytotoxicity against human U87MG cells at 6.25 to 50 uM after 24 hrs by CellTitre-Glo assay; assay type: functional, cell-based; conditions: U-87MG ATCC; summary of the method: as §3
[9] = target: RAC-alpha serine/threonine-protein kinase (Homo sapiens) (UniProt P31749); assay: Inhibition of Akt PH domain (unknown origin) binding to PI(3,4)P2 at 100 uM by lipid overlay assay
Chain of RAC-alpha serine/threonine-protein kinase (Homo sapiens) (P31749 whole entry, the tested form may be a part): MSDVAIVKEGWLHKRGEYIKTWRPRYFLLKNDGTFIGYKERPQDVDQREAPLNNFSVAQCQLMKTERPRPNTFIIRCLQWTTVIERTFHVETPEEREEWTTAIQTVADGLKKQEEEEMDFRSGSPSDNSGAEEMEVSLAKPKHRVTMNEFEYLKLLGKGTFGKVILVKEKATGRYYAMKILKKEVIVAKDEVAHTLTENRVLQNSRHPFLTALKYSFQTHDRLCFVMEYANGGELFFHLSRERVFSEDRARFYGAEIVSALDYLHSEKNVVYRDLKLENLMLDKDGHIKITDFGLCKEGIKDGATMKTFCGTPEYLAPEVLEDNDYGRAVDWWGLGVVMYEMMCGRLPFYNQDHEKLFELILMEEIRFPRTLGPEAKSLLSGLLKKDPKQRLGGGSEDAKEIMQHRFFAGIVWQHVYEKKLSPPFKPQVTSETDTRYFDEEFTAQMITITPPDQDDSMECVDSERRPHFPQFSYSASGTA
Summary of the method: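 Lipid overlay: AktPH domain binding to PI(3,4)P2 spotted on a […] membrane.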

[10] = Half life in mouse liver microsomes; assay type: ADME; summary of the method: as §2
A2780 [11] = assay: Antimigratory activity against human A2780 cells at 0.75 to 1.5 uM by wound healing assay; assay type: functional, cell-based
Summary of the method: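 Wound healing: A2780 monolayers were treated with inhibitors and then scratch-wounded. The cell-free area was photographed at set time points, and the open wound area was quantified.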

T47D = assay: Cytotoxicity against human T47D cells at 6.25 to 50 uM after 24 hrs by CellTitre-Glo assay; assay type: functional, cell-based; summary of the method: as §3
[12] = Bioavailability in ip dosed mouse; assay type: ADME, organism-based; conditions: in vivo
Summary of the method: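 Bioavailability was calculated from intraperitoneal administration relative to an intravenous 1 mg/kg dose in mouse.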

Q: With Cc1cccc(O)c1-n1cc(C(=O)c2ccc3ccccc3c2)nn1 as the compound, how does the EC50 (A2780 [1]) read?
A: Its EC50 is 74.9 µmol.

Q: What about the EC50 (A2780 [2]) of the same compound?
A: The EC50 was 85.2 µmol.

Q: With Cc1cccc(O)c1-n1cc(C(=O)c2ccccc2)nn1 as the compound, how does the EC50 (A2780 [1]) read?
A: Its EC50 is 8 µmol.

Q: What about the EC50 (A2780 [2]) of the same compound?
A: The EC50 was 8.1 µmol.

Q: What does the source list for Cc1ccc(O)c(-n2cc(C(=O)c3ccc(C(C)C)cc3)nn2)c1?
A: EC50 (A2780 [1]): > 100 µmol; EC50 (A2780 [2]): > 100 µmol

Q: For Cc1ccc(O)c(-n2cc(C(=O)c3ccc4ccccc4c3)nn2)c1, which EC50 (A2780 [1]) is on record?
A: Its EC50 is > 100 µmol.

Q: And the EC50 (A2780 [2])?
A: Its EC50 is > 100 µmol.

Q: For CC(C)c1ccc(C(=O)c2cn(-c3cc(Cl)ccc3O)nn2)cc1, which EC50 (A2780 [1]) is on record?
A: Its EC50 is 41.6 µmol.

Q: What about the EC50 (A2780 [2]) of the same compound?
A: Its EC50 is 64.1 µmol.

Q: What does the source list for Cc1cc(C)cc(C(=O)c2cn(-c3cc(Cl)ccc3O)nn2)c1?
A: EC50 (A2780 [1]): 30.6 µmol; EC50 (A2780 [2]): 57.8 µmol

Q: With Cc1cc(C)cc(C(=O)c2cn(-c3ccc(Cl)cc3O)nn2)c1 as the compound, how does the EC50 (A2780 [1]) read?
A: The EC50 was 64.4 µmol.

Q: What about the EC50 (A2780 [2]) of the same compound?
A: Its EC50 is > 100 µmol.

Q: For Cc1cc(C)cc(C(=O)c2cn(-c3cc(C)ccc3O)nn2)c1, which EC50 (A2780 [1]) is on record?
A: The EC50 was > 100 µmol.

Q: And the EC50 (A2780 [2])?
A: The EC50 was > 100 µmol.

Q: For COc1ccc(Cl)cc1-n1cc(C(=O)c2ccccc2)nn1, which EC50 (A2780 [1]) is on record?
A: Its EC50 is > 100 µmol.

Q: And the EC50 (A2780 [2])?
A: The EC50 was > 100 µmol.

Q: For O=C(c1cc(C(F)(F)F)cc(C(F)(F)F)c1)c1cn(-c2cc(Cl)ccc2O)nn1, which half-life [3] is on record?
A: Its half-life is 3.22 h.

Q: And the EC50 (A2780 [1])?
A: Its EC50 is 3.15 µmol.

Q: What about the clearance [4] of the same compound?
A: The clearance was 15.5 mL/min/kg.

Q: What about the inhibition [5] of the same compound?
A: The inhibition was “Active”.

Q: And the microsomal CLint [6]?
A: The microsomal CLint was 19.4 µL/min/mg.

Q: What about the inhibition [7] of the same compound?
A: Its inhibition is “Active”.

Q: What about the Activity (A2780 [8]) of the same compound?
A: The Activity was “Active”.

Q: What about the Activity (U-87 MG) of the same compound?
A: The Activity was “Active”.

Q: And the EC50 (A2780 [2])?
A: Its EC50 is 11.99 µmol.

Q: What about the inhibition [9] of the same compound?
A: Its inhibition is “Active”.

Q: And the half-life [10]?
A: Its half-life is 1.98 h.

Q: And the Activity (A2780 [11])?
A: Its Activity is “Active”.

Q: And the Activity (T47D)?
A: The Activity was “Active”.

Q: What about the bioavailability [12] of the same compound?
A: Its bioavailability is 85.1%.

Q: For O=C(c1ccccc1)c1cn(-c2cc(Cl)ccc2O)nn1, which EC50 (A2780 [1]) is on record?
A: The EC50 was 51.6 µmol.

Q: And the EC50 (A2780 [2])?
A: The EC50 was 104 µM.

Q: For O=C(NC(=S)Nc1cc([N+](=O)[O-])cc(Cl)c1O)c1ccccc1, which inhibition [9] is on record?
A: Its inhibition is “Active”.

Q: For Cc1cccc(O)c1-n1cc(C(=O)c2ccc(C(C)C)cc2)nn1, which EC50 (A2780 [1]) is on record?
A: The EC50 was > 100 µmol.

Q: And the EC50 (A2780 [2])?
A: Its EC50 is > 100 µmol.

Q: With Cc1ccc(O)c(-n2cc(C(=O)c3ccccc3)nn2)c1 as the compound, how does the EC50 (A2780 [1]) read?
A: The EC50 was > 100 µmol.

Q: And the EC50 (A2780 [2])?
A: Its EC50 is > 100 µmol.

Q: Which results are given for O=C(c1ccccc1)c1cn(-c2ccc(Cl)cc2O)nn1?
A: EC50 (A2780 [1]): 42.3 µmol; EC50 (A2780 [2]): 48.9 µmol

Q: Which results are given for Cc1cc(C)cc(C(=O)c2cn(-c3c(C)cccc3O)nn2)c1?
A: EC50 (A2780 [1]): 98.4 µmol; EC50 (A2780 [2]): 104 µM

Q: Which microsomal CLint [6] does the source give for Cc1cc(C)cc(C(=O)NC(=S)Nc2cc([N+](=O)[O-])ccc2O)c1 here?
A: Its microsomal CLint is 1260 µL/min/mg.

Q: And the half-life [10]?
A: Its half-life is 0.03 h.

Q: With O=C(c1ccc2ccccc2c1)c1cn(-c2cc(Cl)ccc2O)nn1 as the compound, how does the EC50 (A2780 [1]) read?
A: Its EC50 is > 100 µmol.

Q: What about the EC50 (A2780 [2]) of the same compound?
A: The EC50 was > 100 µmol.

Q: With Cc1cc(C)cc(C(=O)c2cn(-c3ccc([N+](=O)[O-])cc3O)nn2)c1 as the compound, how does the EC50 (A2780 [1]) read?
A: The EC50 was 70.5 µmol.

Q: What about the EC50 (A2780 [2]) of the same compound?
A: The EC50 was 89.1 µmol.

Q: Which EC50 (A2780 [1]) does the source give for O=C(NCc1cn(-c2cc(Cl)ccc2O)nn1)c1cc(C(F)(F)F)cc(C(F)(F)F)c1 here?
A: Its EC50 is 14 µmol.

Q: And the EC50 (A2780 [2])?
A: Its EC50 is 16.2 µmol.
